A short description of data set [1]: In vitro phosphorylation of compounds in rat whole blood. The class given is in vitro ADME. The conditions noted are these: for Vmax (phosphorylation): 37 °C, 60 min, 1–100 μmol/L; for Km: read-out: Km (phosphorylation), 37 °C, 60 min, 1–100 μmol/L. The gist of the method: (§1)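 Test compound was spiked directly into fresh whole blood at eight levels from 1 to 100 and incubated at 37 °C for 60 min. Reactions were quenched with ice-cold acetonitrile, vortexed and centrifuged. The supernatant was analysed by LC-MS/MS for phosphate formation. Km and Vmax were obtained by nonlinear fitting to the Michaelis–Menten equation.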

The nature of data set [2]: In vitro phosphorylation of compounds in human whole blood. The data set is classed as in vitro ADME. The conditions noted are these: for Vmax (phosphorylation): 37 °C, 60 min, 1–100 μmol/L; for Km: read-out: Km (phosphorylation), 37 °C, 60 min, 1–100 μmol/L. In short, it runs like this: as §1
The format of data set [3] is in vivo. The conditions noted are these: Sprague–Dawley rats, oral 3 mg/kg. In short, it runs like this:
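Male Sprague–Dawley rats, three per group, were fasted 12 h, dosed orally at 3 mg/kg in 0.5% hydroxypropyl methylcellulose, and fed 4 h postdose. Heparinized orbital blood was taken from 0.08 to 48 h, including 6 h, and protein-precipitated with acetonitrile. Parent and phosphorylated drug were quantified by positive-ESI MRM LC-MS/MS on a C18 column with a formic acid water/methanol gradient.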

In the case of `CCCCCCCCc1ccc(CCC(N)(CO)CO)cc1` [FTY720, fingolimod, reference compound], in data set [1], the “CLint (phosphorylation)” value came to 0.930 µL/min, the “Vmax (phosphorylation)” value is given as 63.4 ± 10.2 pmol/min and the Km came out at 68.2 ± 11.2 µM. In addition, in data set [2], the “CLint (phosphorylation)” value amounted to 0.013 µL/min, the “Vmax (phosphorylation)” value was determined as 0.33 ± 0.05 pmol/min and the Km amounted to 25.7 ± 4.2 µM. The “phosphorylation level at 6 h after dosing” value (shortened to “phosphorylation level at 6 h”) in data set [3] amounted to 80%.
For the compound `CCCCCCCCc1ccc(CC[C@@](C)(N)CO)cc1.Cl` [Compound 21, (R)-2-Amino-2-methyl-4-(4-octylphenyl)butan-1-ol hydrochloride], in data set [1], the “CLint (phosphorylation)” value was 1.545 µL/min, the “Vmax (phosphorylation)” value is on record as 221 ± 36.8 pmol/min and the Km stood at 143 ± 25.4 µM. For the same compound, in data set [2], the “CLint (phosphorylation)” value was 0.295 µL/min, the “Vmax (phosphorylation)” value was found to be 3.36 ± 0.62 pmol/min and the Km was 11.4 ± 1.9 µM. Besides, the “phosphorylation level at 6 h” value in data set [3] is given as 95%.
With `CCCCCCCCc1ccc(CC[C@@H](N)CO)cc1.Cl` [Compound 22, (R)-2-Amino-4-(4-octylphenyl)butan-1-ol hydrochloride], in data set [1], the “CLint (phosphorylation)” value worked out at 3.121 µL/min, the “Vmax (phosphorylation)” value is given as 28.4 ± 4.5 pmol/min and the Km was found to be 9.1 ± 1.8 µM. In data set [2], the “CLint (phosphorylation)” value was 0.021 µL/min, the “Vmax (phosphorylation)” value is recorded as 1.24 ± 0.31 pmol/min and the Km stood at 58.2 ± 10.6 µM. Further, the “phosphorylation level at 6 h” value in data set [3] amounted to 69%.
On to `CCc1nc(-c2ccc(-c3ccc(CC[C@@H](N)CO)cc3)cc2)co1.Cl` [Compound 24, (R)-2-Amino-4-(4′-(2-ethyloxazol-4-yl)-[1,1′-biphenyl]-4-yl)butan-1-ol hydrochloride], for which, in data set [1], the “CLint (phosphorylation)” value is 0.015 µL/min, the “Vmax (phosphorylation)” value is listed as 1.9 ± 0.3 pmol/min and the Km was determined as 128 ± 23.4 µM. In data set [2], the “CLint (phosphorylation)” value is 0.006 µL/min, the “Vmax (phosphorylation)” value is given as 0.24 ± 0.05 pmol/min and the Km is 40.2 ± 7.3 µM. In data set [3], the “phosphorylation level at 6 h” value was 89%.
For `CCc1nc(-c2ccc(-c3ccc(CC[C@@](C)(N)CO)cc3)cc2)co1.Cl` [Compound 23, (R)-2-Amino-4-(4′-(2-ethyloxazol-4-yl)-[1,1′-biphenyl]-4-yl)-2-methylbutan-1-ol hydrochloride], in data set [1], the “CLint (phosphorylation)” value came to 0.505 µL/min, the “Vmax (phosphorylation)” value came out at 65.2 ± 8.2 pmol/min and the Km turned out to be 129 ± 15.6 µM. Besides, in data set [2], the “CLint (phosphorylation)” value was found to be 0.012 µL/min, the “Vmax (phosphorylation)” value is reported as 0.87 ± 0.09 pmol/min and the Km was 65.5 ± 8.3 µM. In addition, in data set [3], the “phosphorylation level at 6 h” value was 94%.
